The source made the active and inactive calls. The rule behind the calls is not given here.
Experiments:
NCI-H3122 = assay: Antiproliferative activity against human NCI-H3122 cells after 72 hrs by CellTiter-Glo luminescent cell viability assay; assay type: functional, cell-based
[1] = target: T1, ALK tyrosine kinase receptor (Homo sapiens, UniProt Q9UM73); assay: Induction of ALK degradation in human NCI-H3122 cells after 16 hrs by immunoblot method; assay type: cell-based
Method in brief: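 H3122 and Karpas 299 cells were given a dose titration for 16 h. ALK and Aurora A were then read by immunoblot. DC50 was calculated from the titrations, two independent experiments.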

[2] = target: T1, ALK tyrosine kinase receptor; assay: Induction of ALK degradation in human NCI-H3122 cells at 250 nM after 4 hrs by immunoblot method; assay type: cell-based
Target sequence in this assay (Q9UM73 19-1620 limits assumed): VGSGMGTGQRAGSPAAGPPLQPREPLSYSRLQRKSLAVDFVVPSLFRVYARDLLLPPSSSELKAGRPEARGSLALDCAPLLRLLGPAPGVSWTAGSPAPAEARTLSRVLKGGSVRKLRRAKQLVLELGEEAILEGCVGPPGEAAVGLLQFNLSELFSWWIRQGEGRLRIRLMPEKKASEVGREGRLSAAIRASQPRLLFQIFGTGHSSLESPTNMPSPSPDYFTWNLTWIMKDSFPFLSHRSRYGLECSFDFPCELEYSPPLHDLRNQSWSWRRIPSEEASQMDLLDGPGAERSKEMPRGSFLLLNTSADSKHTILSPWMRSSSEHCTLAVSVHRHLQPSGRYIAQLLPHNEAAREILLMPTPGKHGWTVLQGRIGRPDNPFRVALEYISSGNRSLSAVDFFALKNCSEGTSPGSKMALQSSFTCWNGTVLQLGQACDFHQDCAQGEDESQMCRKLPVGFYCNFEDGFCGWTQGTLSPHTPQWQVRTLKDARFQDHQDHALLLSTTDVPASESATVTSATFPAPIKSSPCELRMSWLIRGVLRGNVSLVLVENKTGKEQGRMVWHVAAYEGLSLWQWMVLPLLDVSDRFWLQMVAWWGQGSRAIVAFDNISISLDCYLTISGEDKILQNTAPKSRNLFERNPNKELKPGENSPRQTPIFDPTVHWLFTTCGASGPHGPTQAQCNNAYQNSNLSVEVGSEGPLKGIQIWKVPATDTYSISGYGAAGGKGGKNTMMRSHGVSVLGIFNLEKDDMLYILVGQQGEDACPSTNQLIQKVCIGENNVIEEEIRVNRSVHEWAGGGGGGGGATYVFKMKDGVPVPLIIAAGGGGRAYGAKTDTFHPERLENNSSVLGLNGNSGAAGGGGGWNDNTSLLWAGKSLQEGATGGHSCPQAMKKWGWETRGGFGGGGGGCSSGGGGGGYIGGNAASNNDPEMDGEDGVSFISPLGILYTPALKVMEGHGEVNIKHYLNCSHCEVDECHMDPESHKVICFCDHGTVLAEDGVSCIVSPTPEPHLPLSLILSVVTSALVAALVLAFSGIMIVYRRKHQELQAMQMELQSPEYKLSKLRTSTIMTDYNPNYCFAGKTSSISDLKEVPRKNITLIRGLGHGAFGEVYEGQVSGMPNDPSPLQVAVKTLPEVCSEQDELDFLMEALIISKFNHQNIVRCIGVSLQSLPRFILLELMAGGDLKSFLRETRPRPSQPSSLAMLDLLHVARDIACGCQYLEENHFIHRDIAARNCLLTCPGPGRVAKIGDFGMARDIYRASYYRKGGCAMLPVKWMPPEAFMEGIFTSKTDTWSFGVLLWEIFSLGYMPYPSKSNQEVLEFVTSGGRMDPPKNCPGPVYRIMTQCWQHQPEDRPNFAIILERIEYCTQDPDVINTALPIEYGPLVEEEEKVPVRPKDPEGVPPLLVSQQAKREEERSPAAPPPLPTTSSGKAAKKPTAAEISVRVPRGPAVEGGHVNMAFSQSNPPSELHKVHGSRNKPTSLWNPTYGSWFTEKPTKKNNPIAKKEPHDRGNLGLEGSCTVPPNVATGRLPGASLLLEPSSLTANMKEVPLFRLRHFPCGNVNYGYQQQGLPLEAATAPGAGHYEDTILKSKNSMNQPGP

[3] = target: T1, ALK tyrosine kinase receptor; assay: Induction of ALK degradation in human NCI-H3122 cells at 250 nM after 16 hrs in presence of proteasome inhibitor carfilzomib by immunoblot method; assay type: cell-based
Target sequence in this assay (Q9UM73 19-1620 limits assumed): as above

[4] = target: T2, Aurora kinase A (Homo sapiens) (UniProt O14965); assay: Induction of aurora A degradation in human NCI-H3122 cells at 250 nM after 16 hrs in presence of proteasome inhibitor carfilzomib by immunoblot method; assay type: cell-based
T2 sequence (whole entry): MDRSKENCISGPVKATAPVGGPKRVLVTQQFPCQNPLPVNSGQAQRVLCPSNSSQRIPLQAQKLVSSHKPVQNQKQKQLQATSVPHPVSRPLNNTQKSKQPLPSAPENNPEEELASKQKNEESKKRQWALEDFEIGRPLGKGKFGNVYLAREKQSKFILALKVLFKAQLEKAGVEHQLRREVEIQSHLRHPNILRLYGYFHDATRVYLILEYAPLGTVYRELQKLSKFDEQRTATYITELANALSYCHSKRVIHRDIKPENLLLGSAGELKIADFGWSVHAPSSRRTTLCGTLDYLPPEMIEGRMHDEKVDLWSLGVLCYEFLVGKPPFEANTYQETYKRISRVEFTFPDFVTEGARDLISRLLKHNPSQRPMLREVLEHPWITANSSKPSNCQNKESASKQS

[5] = target: T1, ALK tyrosine kinase receptor; assay: Induction of ALK degradation in human NCI-H3122 cells at 250 nM after 16 hrs in presence of […] inhibitor MLN4924 by immunoblot method; assay type: cell-based
Target sequence in this assay (Q9UM73 19-1620 limits assumed): as the sequence (Q9UM73 19-1620 limits assumed) above

[6] = target: T1, ALK tyrosine kinase receptor; assay: Induction of ALK degradation in human KARPAS299 cells at 250 nM after 16 hrs in presence of […] inhibitor MLN4924 by immunoblot method; assay type: cell-based
Target sequence in this assay (Q9UM73 19-1620 limits assumed): as the sequence (Q9UM73 19-1620 limits assumed) above

[7] = target: T2, Aurora kinase A (Homo sapiens); assay: Induction of aurora A degradation in human NCI-H3122 cells at 250 nM after 16 hrs in presence of […] inhibitor MLN4924 by immunoblot method; assay type: cell-based
[8] = target: T1, ALK tyrosine kinase receptor; assay: Induction of ALK degradation in human KARPAS299 cells at 250 nM after 16 hrs in presence of pomalidomide by immunoblot method; assay type: cell-based
Target sequence in this assay (Q9UM73 19-1620 limits assumed): as the sequence (Q9UM73 19-1620 limits assumed) above

[9] = target: T1, ALK tyrosine kinase receptor; assay: Induction of ALK degradation in human NCI-H3122 cells at 250 nM after 16 hrs in presence of ALK inhibitor TAE684 by immunoblot method; assay type: cell-based
Target sequence in this assay (Q9UM73 19-1620 limits assumed): as the sequence (Q9UM73 19-1620 limits assumed) above

[10] = target: T1, ALK tyrosine kinase receptor; assay: Induction of ALK degradation in human NCI-H3122 cells at 250 nM after 16 hrs in presence of ALK inhibitor LDK378 by immunoblot method; assay type: cell-based
Homo sapiens [11] = species on record: Homo sapiens; assay: Antiproliferative activity against human CHLA20 cells after 72 hrs by CellTiter-Glo luminescent cell viability assay; assay type: functional, cell-based
Homo sapiens [12] = species on record: Homo sapiens; assay: Antiproliferative activity against human CHLA20 cells after 72 hrs in presence of ABCB1 inhibitor tariquidar by CellTiter-Glo luminescent cell viability assay; assay type: functional, cell-based
[13] = target: T1, ALK tyrosine kinase receptor; assay: Induction of ALK degradation in human Kelly cells at 100 nM after 8 hrs by immunoblot method; assay type: cell-based
Method in brief: (§1)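 Kelly cells were treated with 100 nM compound for varying times and lysed at each time point. ALK levels were read by immunoblot.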

[14] = target: T2, Aurora kinase A (Homo sapiens); assay: Induction of aurora A degradation in human Kelly cells at 100 nM after 16 hrs in presence of proteasome inhibitor carfilzomib by immunoblot method; assay type: cell-based
Method in brief: (§2)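 Cells were pre-treated for 2 h with DMSO, carfilzomib, MLN4924 or pomalidomide, then treated with compound for 16 h, with immunoblot read-out. CHLA20 cells also received 125 nM tariquidar throughout.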

[15] = target: T2, Aurora kinase A (Homo sapiens); assay: Induction of aurora A degradation in human Kelly cells at 100 nM after 16 hrs in presence of pomalidomide by immunoblot method; assay type: cell-based; method in brief: as §2
[16] = target: T1, ALK tyrosine kinase receptor; assay: Induction of ALK degradation in human Kelly cells at 100 nM after 16 hrs in presence of pomalidomide by immunoblot method; assay type: cell-based
Method in brief: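 Kelly cells were pre-treated for 2 h with DMSO, carfilzomib, MLN4924, pomalidomide, TAE684 or LDK378. Degrader treatment followed for 16 h, and ALK was read by immunoblot.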

[17] = target: T1, ALK tyrosine kinase receptor; assay: Induction of ALK degradation in human CHLA20 cells at 100 nM after 16 hrs in presence of pomalidomide and ABCB1 inhibitor tariquidar by immunoblot method; assay type: cell-based
Method in brief: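 CHLA20 cells were kept with 125 nM tariquidar and pre-treated for 2 h with DMSO, carfilzomib, MLN4924, pomalidomide, TAE684 or LDK378. A 16 h degrader treatment followed, with immunoblot readout of ALK.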

[18] = target: T1, ALK tyrosine kinase receptor; assay: Induction of ALK degradation in human CHLA20 cells assessed as decrease in ALK phosphorylation at Y1507 at 50 to 250 nM after 16 hrs in presence of ABCB1 inhibitor tariquidar by immunoblot method; assay type: cell-based
Method in brief: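 CHLA20 neuroblastoma cells (ABCB1-high) were co-treated with 125 nM tariquidar throughout. They were dose-titrated for 16 hours and read by immunoblot.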

[19] = target: T1, ALK tyrosine kinase receptor; assay: Induction of ALK degradation in human Kelly cells at 100 nM after 4 hrs by immunoblot method; assay type: cell-based; method in brief: as §1
[20] = target: Focal adhesion kinase 1 (Homo sapiens) (UniProt Q05397); assay: Induction of PTK2 degradation in human NCI-H3122 cells at 0.01 to 1 uM after 16 hrs by immunoblot method; assay type: cell-based
Focal adhesion kinase 1 (Homo sapiens), sequence (Q05397 2-1052 limits assumed): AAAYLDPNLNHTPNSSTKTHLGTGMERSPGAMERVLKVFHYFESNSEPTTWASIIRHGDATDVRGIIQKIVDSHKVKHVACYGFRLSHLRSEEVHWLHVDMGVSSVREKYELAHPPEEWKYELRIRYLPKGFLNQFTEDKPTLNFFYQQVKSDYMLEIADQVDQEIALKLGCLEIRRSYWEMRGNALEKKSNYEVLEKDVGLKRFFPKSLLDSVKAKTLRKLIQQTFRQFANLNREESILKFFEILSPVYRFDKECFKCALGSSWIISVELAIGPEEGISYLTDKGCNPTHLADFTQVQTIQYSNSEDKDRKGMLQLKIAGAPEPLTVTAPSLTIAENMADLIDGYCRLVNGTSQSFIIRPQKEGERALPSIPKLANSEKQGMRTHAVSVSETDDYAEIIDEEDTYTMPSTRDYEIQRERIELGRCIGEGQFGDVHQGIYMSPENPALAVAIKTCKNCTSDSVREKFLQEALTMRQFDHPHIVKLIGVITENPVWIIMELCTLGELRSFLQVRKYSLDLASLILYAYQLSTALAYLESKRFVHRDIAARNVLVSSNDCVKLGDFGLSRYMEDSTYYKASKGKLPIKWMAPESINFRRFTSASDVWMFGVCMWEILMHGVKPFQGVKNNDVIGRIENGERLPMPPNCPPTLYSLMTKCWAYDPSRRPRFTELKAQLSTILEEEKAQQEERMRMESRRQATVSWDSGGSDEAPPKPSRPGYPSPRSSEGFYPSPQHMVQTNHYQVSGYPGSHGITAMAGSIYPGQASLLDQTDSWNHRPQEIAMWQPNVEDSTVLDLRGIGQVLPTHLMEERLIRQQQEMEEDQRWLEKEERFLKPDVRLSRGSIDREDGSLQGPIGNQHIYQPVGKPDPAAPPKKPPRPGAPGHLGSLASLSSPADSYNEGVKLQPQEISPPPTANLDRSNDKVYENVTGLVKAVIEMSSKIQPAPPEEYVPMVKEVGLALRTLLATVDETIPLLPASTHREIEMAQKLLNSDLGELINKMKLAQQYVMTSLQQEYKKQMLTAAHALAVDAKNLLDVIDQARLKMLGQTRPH

[21] = target: Tyrosine-protein kinase Fer (Homo sapiens) (UniProt P16591); assay: Induction of FER degradation in human NCI-H3122 cells at 0.01 to 1 uM after 16 hrs by immunoblot method; assay type: cell-based
Tyrosine-protein kinase Fer (Homo sapiens), sequence (P16591 whole entry, looked up): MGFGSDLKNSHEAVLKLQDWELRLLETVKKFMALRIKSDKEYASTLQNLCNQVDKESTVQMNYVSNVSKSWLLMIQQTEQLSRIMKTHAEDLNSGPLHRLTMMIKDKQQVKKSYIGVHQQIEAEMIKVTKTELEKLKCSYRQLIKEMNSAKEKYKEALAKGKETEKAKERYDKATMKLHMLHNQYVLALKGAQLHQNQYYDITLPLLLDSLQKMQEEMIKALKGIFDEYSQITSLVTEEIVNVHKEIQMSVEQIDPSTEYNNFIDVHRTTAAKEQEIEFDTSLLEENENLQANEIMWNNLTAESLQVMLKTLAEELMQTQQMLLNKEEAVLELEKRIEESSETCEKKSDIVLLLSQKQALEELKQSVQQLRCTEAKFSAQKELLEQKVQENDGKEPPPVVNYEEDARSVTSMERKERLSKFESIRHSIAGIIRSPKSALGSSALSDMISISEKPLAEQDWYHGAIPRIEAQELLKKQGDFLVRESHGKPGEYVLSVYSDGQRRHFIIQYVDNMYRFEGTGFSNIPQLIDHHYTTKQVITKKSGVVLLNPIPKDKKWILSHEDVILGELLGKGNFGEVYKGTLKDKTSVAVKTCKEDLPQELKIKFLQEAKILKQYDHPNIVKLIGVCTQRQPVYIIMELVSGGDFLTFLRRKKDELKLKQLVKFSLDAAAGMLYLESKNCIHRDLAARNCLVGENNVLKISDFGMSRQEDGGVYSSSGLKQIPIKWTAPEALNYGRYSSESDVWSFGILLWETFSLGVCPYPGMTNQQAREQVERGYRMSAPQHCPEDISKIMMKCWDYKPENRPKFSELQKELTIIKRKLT

[22] = target: Ribosomal protein S6 kinase alpha-1 (Homo sapiens) (UniProt Q15418); assay: Induction of RPS6KA1 degradation in human NCI-H3122 cells at 0.01 to 1 uM after 16 hrs by immunoblot method; assay type: cell-based
Ribosomal protein S6 kinase alpha-1 (Homo sapiens), sequence (Q15418 whole entry): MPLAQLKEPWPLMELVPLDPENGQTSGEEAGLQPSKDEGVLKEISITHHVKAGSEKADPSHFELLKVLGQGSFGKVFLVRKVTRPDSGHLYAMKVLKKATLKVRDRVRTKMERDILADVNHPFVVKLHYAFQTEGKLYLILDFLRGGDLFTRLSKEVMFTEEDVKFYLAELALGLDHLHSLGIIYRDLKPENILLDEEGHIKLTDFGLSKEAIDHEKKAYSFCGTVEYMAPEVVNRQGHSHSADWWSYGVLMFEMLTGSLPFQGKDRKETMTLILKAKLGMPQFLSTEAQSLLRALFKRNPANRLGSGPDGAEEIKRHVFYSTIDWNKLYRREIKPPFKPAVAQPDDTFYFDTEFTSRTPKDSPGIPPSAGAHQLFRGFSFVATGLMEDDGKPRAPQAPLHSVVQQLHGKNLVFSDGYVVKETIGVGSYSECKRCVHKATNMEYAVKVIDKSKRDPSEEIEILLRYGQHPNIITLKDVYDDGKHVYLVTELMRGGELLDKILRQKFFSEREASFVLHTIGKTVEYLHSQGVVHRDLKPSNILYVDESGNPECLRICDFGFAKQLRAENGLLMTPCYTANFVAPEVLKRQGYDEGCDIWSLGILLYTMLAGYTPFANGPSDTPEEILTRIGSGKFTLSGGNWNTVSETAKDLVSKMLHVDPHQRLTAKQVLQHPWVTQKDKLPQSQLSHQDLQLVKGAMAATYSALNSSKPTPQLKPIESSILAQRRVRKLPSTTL

[23] = target: Tyrosine-protein kinase Fer (Homo sapiens) (UniProt P16591); assay: Induction of FER degradation in human KARPAS299 cells at 0.01 to 1 uM after 16 hrs by immunoblot method; assay type: cell-based
[24] = target: Ribosomal protein S6 kinase alpha-1 (Homo sapiens) (UniProt Q15418); assay: Induction of RPS6KA1 degradation in human KARPAS299 cells at 0.01 to 1 uM after 16 hrs by immunoblot method; assay type: cell-based
[25] = target: Focal adhesion kinase 1 (Homo sapiens) (UniProt Q05397); assay: Induction of PTK2 degradation in human Kelly cells at 10 to 160 nM after 16 hrs by immunoblot method; assay type: cell-based
[26] = target: Tyrosine-protein kinase Fer (Homo sapiens) (UniProt P16591); assay: Induction of FER degradation in human NCI-H3122 cells at 250 nM measured over 2 to 16 hrs by immunoblot method; assay type: cell-based
[27] = target: Ribosomal protein S6 kinase alpha-1 (Homo sapiens) (UniProt Q15418); assay: Induction of RPS6KA1 degradation in human NCI-H3122 cells at 250 nM measured over 2 to 16 hrs by immunoblot method; assay type: cell-based
[28] = target: T2, Aurora kinase A (Homo sapiens); assay: Induction of aurora A degradation in human NCI-H3122 cells at 250 nM measured over 2 to 16 hrs by immunoblot method; assay type: cell-based
[29] = target: Tyrosine-protein kinase Fer (Homo sapiens) (UniProt P16591); assay: Induction of FER degradation in human Kelly cells at 100 nM measured over 2 to 16 hrs by immunoblot method; assay type: cell-based

Compound	Activity (NCI-H3122)	DC50 [1] [nM]	Activity [2]	Activity [3]	Activity [4]	Activity [5]	Activity [6]	Activity [7]	Activity [8]	Activity [9]	Activity [10]	Activity (Homo sapiens [11])	Activity (Homo sapiens [12])	Activity [13]	Activity [14]	Activity [15]	Activity [16]	Activity [17]	Activity [18]	Activity [19]	other results
COc1cc(N2CCN(CCOCCOCCNC(=O)CNc3cccc4c3C(=O)N(C3CCC(=O)NC3=O)C4=O)CC2)ccc1Nc1ncc(Cl)c(Nc2ccccc2S(=O)(=O)C(C)C)n1 (stereo not given)	Active	10	Active	inactive	inactive	inactive	inactive	inactive	inactive	inactive	Active	inactive	Active	Active	inactive	inactive	inactive	inactive	Active	inactive	Activity [20]: Active; Activity [21]: Active; Activity [22]: Active; Activity [23]: Active; Activity [24]: Active; Activity [25]: Active; Activity [26]: Active; Activity [27]: Active; Activity [28]: Active; Activity [29]: Active
Cc1cc(Nc2ncc(Cl)c(Nc3ccccc3S(=O)(=O)C(C)C)n2)c(OC(C)C)cc1C1CCN(CCOCCOCCNC(=O)CNc2cccc3c2C(=O)N(C2CCC(=O)NC2=O)C3=O)CC1 (stereo not given)	Active	10	Active	inactive	inactive	inactive	inactive	inactive	inactive	inactive	Active	inactive	Active	Active	inactive	inactive	inactive	inactive	Active	inactive	Activity [20]: Active; Activity [21]: Active; Activity [22]: Active; Activity [23]: Active; Activity [24]: Active; Activity [25]: Active; Activity [26]: Active; Activity [27]: Active; Activity [28]: Active; Activity [29]: Active

— ChEMBL document CHEMBL4177764 (J Med Chem, 2018)
